# According to ChEMBL document CHEMBL3120154, “2-[N-Alkyl(R-phenyl)-aminomethyl]-3-phenyl-7-trifluoromethylquinoxalines as anticancer agents inhibitors of folate enzymes” (Eur J Med Chem, 2014):
# Assays:
# Type in all cases: functional
# [1] = system: HCT-116; assay: Cytotoxicity against human HCT116 cells at 10^-5 M after 48 hrs by SRB assay; conditions: HCT-116, 48 h, read-out: GI
# In short: (§1)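 Run by NCI on its 60-line human tumor cell panel, after a three-cell-line prescreen. Cells were exposed to drug for 48 h over a 5-log range: 100, 10, 1, 0.1 and 0.01 micromolar. Growth was estimated by sulforhodamine B (SRB) protein staining. Percent growth inhibition (I%) was recorded at each concentration relative to untreated control cells.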
# [2] = Cytotoxicity against human OVCAR5 cells at 10^-5 M after 48 hrs by SRB assay; conditions: OVCAR-5, 48 h, read-out: GI
# In short: (§2)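 Second-stage screen in the 60-cell-line human tumor panel at NCI, over a 5-log range (100, 10, 1, 0.1, 0.01 micromolar). Cells were exposed to drug for 48 h and growth was estimated with a sulforhodamine B protein stain. The value is percent growth inhibition at each concentration.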
# [3] = system: MDA-MB-435; assay: Cytotoxicity against human MDA-MB-435 cells at 10^-5 M after 48 hrs by SRB assay; conditions: MDA-MB-435, 48 h, read-out: GI
# In short: (§3)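 Run in the NCI 60-cell-line screen after a three-line prescreen. Cells got a 48 h drug exposure; viability/growth was estimated with the sulforhodamine B protein assay. Growth inhibition (I%) was recorded at 100, 10, 1, 0.1 and 0.01 micromolar. Percent growth is relative to untreated control cells, and negative values indicate cell kill.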
# [4] = system: T47D; assay: Cytotoxicity against human T47D cells at 10^-5 M after 48 hrs by SRB assay; conditions: read-out: GI
# [5] = system: SK-OV-3; assay: Cytotoxicity against human SKOV3 cells at 10^-6 M after 48 hrs by SRB assay; conditions: SK-OV-3, 48 h, read-out: GI; in short: as §2
# [6] = system: ACHN; assay: Cytotoxicity against human ACHN cells at 10^-5 M after 48 hrs by SRB assay; conditions: read-out: GI; in short: as §1
# [7] = system: M14; assay: Cytotoxicity against human M14 cells at 10^-5 M after 48 hrs by SRB assay; conditions: M14, 48 h, read-out: GI; in short: as §3
# [8] = system: SW-620; assay: Cytotoxicity against human SW620 cells at 10^-5 M after 48 hrs by SRB assay; conditions: SW-620, 48 h, read-out: GI
# [9] = system: TK-10; assay: Cytotoxicity against human TK10 cells at 10^-6 M after 48 hrs by SRB assay; conditions: TK-10, 48 h, read-out: GI
# [10] = system: KM12; assay: Cytotoxicity against human KM12 cells at 10^-6 M after 48 hrs by SRB assay; conditions: KM12, 48 h, read-out: GI; in short: as §3
# [11] = system: A498; assay: Cytotoxicity against human A498 cells at 10^-5 M after 48 hrs by SRB assay; conditions: A498, 48 h, read-out: GI; in short: as §1
# [12] = system: SNB-19; assay: Cytotoxicity against human SNB19 cells at 10^-6 M after 48 hrs by SRB assay; conditions: SNB-19, 48 h, read-out: GI
# [13] = system: SF-268; assay: Cytotoxicity against human SF268 cells at 10^-6 M after 48 hrs by SRB assay; conditions: SF-268, 48 h, read-out: GI; in short: as §2
# [14] = system: RXF 393; assay: Cytotoxicity against human RXF393 cells at 10^-5 M after 48 hrs by SRB assay; conditions: RXF 393, 48 h, read-out: GI; in short: as §2
# [15] = system: MDA-MB-231; assay: Cytotoxicity against human MDA-MB-231 cells at 10^-5 M after 48 hrs by SRB assay; conditions: MDA-MB-231, 48 h, read-out: GI; in short: as §3
# [16] = system: A498; assay: Cytotoxicity against human A498 cells at 10^-6 M after 48 hrs by SRB assay; conditions: A498, 48 h, read-out: GI; in short: as §1
# [17] = system: OVCAR-8; assay: Cytotoxicity against human OVCAR8 cells at 10^-5 M after 48 hrs by SRB assay; conditions: OVCAR-8, 48 h, read-out: GI; in short: as §2
# [18] = system: HOP-62; assay: Cytotoxicity against human HOP62 cells at 10^-5 M after 48 hrs by SRB assay; conditions: HOP-62, 48 h, read-out: GI; in short: as §1
# [19] = Cytotoxicity against human UACC257 cells at 10^-5 M after 48 hrs by SRB assay; conditions: UACC-257, 48 h, read-out: GI
# [20] = system: HOP-92; assay: Cytotoxicity against human HOP92 cells at 10^-6 M after 48 hrs by SRB assay; conditions: HOP-92, 48 h, read-out: GI; in short: as §1
# [21] = system: COLO 205; assay: Cytotoxicity against human COLO205 cells at 10^-6 M after 48 hrs by SRB assay; conditions: COLO 205, 48 h, read-out: GI; in short: as §1
# [22] = Cytotoxicity against human OVCAR4 cells at 10^-5 M after 48 hrs by SRB assay; conditions: OVCAR-4, 48 h, read-out: GI; in short: as §2
# [23] = system: NCI-H322M; assay: Cytotoxicity against human NCI-H322M cells at 10^-5 M after 48 hrs by SRB assay; conditions: read-out: GI; in short: as §3
# [24] = system: HOP-92; assay: Cytotoxicity against human HOP92 cells at 10^-5 M after 48 hrs by SRB assay; conditions: HOP-92, 48 h, read-out: GI; in short: as §1
# [25] = system: PC-3; assay: Cytotoxicity against human PC3 cells at 10^-5 M after 48 hrs by SRB assay; conditions: PC-3, 48 h, read-out: GI; in short: as §2
# [26] = system: SK-MEL-5; assay: Cytotoxicity against human SK-MEL-5 cells at 10^-6 M after 48 hrs by SRB assay; conditions: SK-MEL-5, 48 h, read-out: GI; in short: as §2
# [27] = system: CAKI-1; assay: Cytotoxicity against human Caki1 cells at 10^-6 M after 48 hrs by SRB assay; conditions: CAKI-1, 48 h, read-out: GI; in short: as §1
# [28] = Cytotoxicity against human EKVX cells at 10^-5 M after 48 hrs by SRB assay; conditions: read-out: GI; in short: as §1
# [29] = system: HT-29; assay: Cytotoxicity against human HT-29 cells at 10^-5 M after 48 hrs by SRB assay; conditions: HT-29, 48 h, read-out: GI; in short: as §1
# [30] = system: DU-145; assay: Cytotoxicity against human DU145 cells at 10^-6 M after 48 hrs by SRB assay; conditions: DU-145, 48 h, read-out: GI; in short: as §1
# [31] = system: T47D; assay: Cytotoxicity against human T47D cells at 10^-6 M after 48 hrs by SRB assay; conditions: read-out: GI
# [32] = system: U-251; assay: Cytotoxicity against human U251 cells at 10^-5 M after 48 hrs by SRB assay; conditions: U-251, 48 h, read-out: GI
# [33] = system: IGROV-1; assay: Cytotoxicity against human IGROV1 cells at 10^-5 M after 48 hrs by SRB assay; conditions: IGROV-1, 48 h, read-out: GI; in short: as §3
# [34] = system: TK-10; assay: Cytotoxicity against human TK10 cells at 10^-5 M after 48 hrs by SRB assay; conditions: TK-10, 48 h, read-out: GI
# [35] = system: MOLT-4; assay: Cytotoxicity against human MOLT4 cells at 10^-5 M after 48 hrs by SRB assay; conditions: MOLT-4, 48 h, read-out: GI; in short: as §3
# [36] = system: COLO 205; assay: Cytotoxicity against human COLO205 cells at 10^-5 M after 48 hrs by SRB assay; conditions: COLO 205, 48 h, read-out: GI; in short: as §1
# [37] = system: ACHN; assay: Cytotoxicity against human ACHN cells at 10^-6 M after 48 hrs by SRB assay; conditions: read-out: GI; in short: as §1
# [38] = Cytotoxicity against human OVCAR5 cells at 10^-6 M after 48 hrs by SRB assay; conditions: OVCAR-5, 48 h, read-out: GI; in short: as §2
SMILES,inhibition of growth at 10 µM [1],inhibition of growth at 10 µM [2],inhibition of growth at 10 µM [3],inhibition of growth at 10 µM [4],inhibition of growth at 1 µM [5],inhibition of growth at 10 µM [6],inhibition of growth at 10 µM [7],inhibition of growth at 10 µM [8],inhibition of growth at 1 µM [9],inhibition of growth at 1 µM [10],inhibition of growth at 10 µM [11],inhibition of growth at 1 µM [12],inhibition of growth at 1 µM [13],inhibition of growth at 10 µM [14],inhibition of growth at 10 µM [15],inhibition of growth at 1 µM [16],inhibition of growth at 10 µM [17],inhibition of growth at 10 µM [18],inhibition of growth at 10 µM [19],inhibition of growth at 1 µM [20],further results
CCN(Cc1nc2cc(C(F)(F)F)ccc2nc1-c1ccccc1)c1ccc(OC)c(OC)c1,43%,< 40%,14%,24%,< 40%,25%,17%,18%,< 40%,< 40%,63%,< 40%,< 40%,102%,36%,26%,72%,18%,146%,< 40%,inhibition of growth at 1 µM [21]: < 40%; inhibition of growth at 10 µM [22]: < 40%; inhibition of growth at 10 µM [23]: < 40%; inhibition of growth at 10 µM [24]: 21%; inhibition of growth at 10 µM [25]: 56%; inhibition of growth at 1 µM [26]: < 40%; inhibition of growth at 1 µM [27]: 19%; inhibition of growth at 10 µM [28]: 23%; inhibition of growth at 10 µM [29]: 40%; inhibition of growth at 1 µM [30]: < 40%; inhibition of growth at 1 µM [31]: < 40%; inhibition of growth at 10 µM [32]: 62%; inhibition of growth at 10 µM [33]: 13%; inhibition of growth at 10 µM [34]: < 40%; inhibition of growth at 10 µM [35]: 44%; inhibition of growth at 10 µM [36]: < 40%; inhibition of growth at 1 µM [37]: < 40%; inhibition of growth at 1 µM [38]: < 40%
C#CCN(Cc1nc2cc(C(F)(F)F)ccc2nc1-c1ccccc1)c1ccc(C)cc1,79%,71%,147%,78%,< 40%,95%,95%,82%,< 40%,< 40%,116%,54%,< 40%,70%,64%,< 40%,62%,71%,< 40%,< 40%,inhibition of growth at 1 µM [21]: 108%; inhibition of growth at 10 µM [22]: 63%; inhibition of growth at 10 µM [23]: 62%; inhibition of growth at 10 µM [24]: < 40%; inhibition of growth at 10 µM [25]: < 40%; inhibition of growth at 1 µM [26]: < 40%; inhibition of growth at 1 µM [27]: < 40%; inhibition of growth at 10 µM [28]: < 40%; inhibition of growth at 10 µM [29]: 99%; inhibition of growth at 1 µM [30]: < 40%; inhibition of growth at 1 µM [31]: 90%; inhibition of growth at 10 µM [32]: 85%; inhibition of growth at 10 µM [33]: 63%; inhibition of growth at 10 µM [34]: 54%; inhibition of growth at 10 µM [35]: 88%; inhibition of growth at 10 µM [36]: 164%; inhibition of growth at 1 µM [37]: < 40%; inhibition of growth at 1 µM [38]: < 40%
